Measured values gathered from unrelated publications.
Protocols differ between the studies behind these lines.
BCHE: Cholinesterase (BCHE, Equus caballus, UniProt P81908)
PTGS1: Prostaglandin G/H synthase 1 (PTGS1, Ovis aries, UniProt P05979)
AGTR2: Type-2 angiotensin II receptor (AGTR2, Homo sapiens, UniProt P50052)

COc1nccc(CN2Cc3cc(OC)c(OC)cc3C2=O)n1
inhibition (BCHE; enzyme activity, inhibitor, Ellman; 1 µM): 6.1%

Nc1ccc(-c2nc3ccccc3s2)c(-c2ccc(O)cc2)c1
inhibition (PTGS1; enzyme activity, inhibitor, absorbance; 10 µM): 14.2%

CCCCCCCCCCCC(=O)OC[C@@H](COP(=O)(O)OCCNC(=O)c1ccc(Cn2c(=O)[nH]c3c(N)nc(OCCOC)nc32)cc1)OC(=O)CCCCCCCCCCC
inhibition (Androgen receptor (Ar, Rattus norvegicus, UniProt P15207); ligand displacement, radioligand; 10 µM): 55%

Nc1ccc(-c2nc3ccccc3s2)c(-c2cccc(O)c2)c1
inhibition (PTGS1; enzyme activity, inhibitor, absorbance; 10 µM): 27.7%

CN(CCN1CCC(OC(=O)Nc2ccccc2-c2ccccc2)CC1)C(=O)c1ccc(CN2CCC(C(N)=O)CC2)cc1
inhibition (AGTR2; ligand displacement, radioligand; 1 µM): -4%

COc1ccc(S(=O)(=O)N2CCCCC2)cc1C
inhibition (AGTR2; ligand displacement, radioligand; 10 µM): < 30%

Cc1ccc(-c2nc3ccccc3s2)c(-c2ccc(O)cc2)c1
inhibition (PTGS1; enzyme activity, inhibitor, absorbance; 10 µM): 8.4%

COc1cc2c(cc1OC)C(=O)N(CCc1c[nH]c3ccccc13)C2
inhibition (BCHE; enzyme activity, inhibitor, Ellman; 1 µM): 0.7%

Cn1cc(-c2cccc(N3CCc4c(sc5c4CC(C)(C)C5)C3=O)c2CO)cc(Nc2ccncn2)c1=O
inhibition (SRSF protein kinase 2 (SRPK2, Homo sapiens, UniProt P78362); enzyme activity, inhibitor; 1 µM): -3%

O=C(Nc1cccnn1)N1CCN([C@@H]2CCOc3cc(C(F)(F)F)ccc32)CC1
inhibition (AGTR2; cell-free assay; 20 µM): 0%

COc1cc2c(cc1OC)C(=O)N(Cc1cccc(N3CCCCC3)n1)C2
inhibition (BCHE; enzyme activity, inhibitor, Ellman; 1 µM): 4.8%

COCc1c(-c2cc3cc(C)cc(OC)c3s2)c2c(N)ncnn2c1CN1CCNC(=O)C1
inhibition (AGTR2; ligand displacement, radioligand; 10 µM): 9%

Cc1ncc(C)n2nc(/C=C/c3nc(N4CCCC4)cc(N4CCOCC4)n3)nc12
inhibition (cGMP-inhibited 3',5'-cyclic phosphodiesterase 3B (PDE3B, Homo sapiens, UniProt Q13370); enzyme activity, inhibitor; 10 µM): 15%

Oc1ccc(-c2ncccc2-c2nc3ccccc3s2)cc1
inhibition (PTGS1; enzyme activity, inhibitor, absorbance; 10 µM): 12.5%

C[C@H](C(=O)N[C@H]1COc2ccccc2[C@@H]1S(C)(=O)=O)c1ccc(F)cc1
inhibition (AGTR2; cell-free assay; 10 µM): 4%

COc1cc2c(cc1OC)C(=O)N(CC1CCN(Cc3cccnc3)CC1)C2
inhibition (BCHE; enzyme activity, inhibitor, Ellman; 1 µM): 2.7%

Cn1cc(-c2cc(F)cc(N3CCn4c(cc5c4CCCC5)C3=O)c2CO)cc(Nc2ccc(N3CCN(C4COC4)CC3)cn2)c1=O
inhibition (Serine/threonine-protein kinase MRCK alpha (CDC42BPA, Homo sapiens, UniProt Q5VT25); enzyme activity, inhibitor; 0.1 µM): 2%

CN(C)Cc1ccc(-c2nc3ccccc3s2)c(-c2ccc(O)cc2)c1
inhibition (PTGS1; enzyme activity, inhibitor, absorbance; 10 µM): 14.2%

COc1cc2c(cc1OC)C(=O)N(CC1CCN(Cc3cccc(C)n3)CC1)C2
inhibition (BCHE; enzyme activity, inhibitor, Ellman; 1 µM): 3.4%

CN(C)Cc1ccc(-c2nc3ccccc3s2)c(-c2cccc(O)c2)c1
inhibition (PTGS1; enzyme activity, inhibitor, absorbance; 10 µM): 30.7%

COc1cc2c(cc1OC)C(=O)N(Cc1ccc(F)nc1)C2
inhibition (BCHE; enzyme activity, inhibitor, Ellman; 1 µM): -6.8%

C#Cc1n[nH]c2c(-c3cn(C(C)c4ccccn4)c(=O)[nH]c3=O)cc(F)cc12 (stereo not drawn)
inhibition (Serine/threonine-protein kinase MARK1 (MARK1, Homo sapiens, UniProt Q9P0L2); enzyme activity, inhibitor; 1 µM): 11.2%

Cc1ccc(-c2nc3ccccc3s2)c(-c2ccc(S(C)(=O)=O)cc2)c1
inhibition (PTGS1; enzyme activity, inhibitor, absorbance; 10 µM): 9.7%

COc1cc2c(cc1OC)C(=O)N(CC1CCN(Cc3ccncc3)CC1)C2
inhibition (BCHE; enzyme activity, inhibitor, Ellman; 1 µM): 8.2%
